{"source": "paper PMC8159369", "about": "(Chemical Science, 2020)", "biological_target": "HRP-labeled WGA", "assay": "Enzyme-linked lectin assay", "parameters": "species or system Triticum vulgaris", "conditions": "inhibition of binding of HRP-labeled WGA to covalently immobilized GlcNAc", "how_it_was_run": "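ELLA in which the test compound competes with a surface-coated reference ligand for lectin binding. Dose–response curves were recorded over a concentration series. IC50 is the concentration giving 50% inhibition of lectin binding.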", "note": "pIC50: −log10 of the molar value.", "data": [{"smiles": "CC(=O)N[C@@H]1[C@@H](O)[C@H](O)[C@@H](CO)O[C@H]1O", "note": "[GlcNAc, N-acetylglucosamine]", "values": [{"measurement": "pIC50", "result": 1.82}]}]}
